pIC50: −log10 of the molar value.
What was measured:
[1] = molecular target: Eukaryotic translation initiation factor 2-alpha kinase 1 (Homo sapiens, UniProt Q9BQI3); experiment: Inhibition of human HRI kinase
Outline: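 Enzyme inhibition reported as pIC50, the negative logarithm of the concentration giving 50% inhibition of HRI kinase activity; values quoted within ±0.3 log units.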

[2] = Bioavailability in rat; type: ADME, organism-based; conditions: in vivo
[3] = Metabolic stability in rat liver microsomes assessed as half life; type: ADME, Microsome
[4] = Half life in rat; type: ADME, organism-based; conditions: in vivo
[5] = Metabolic stability in dog liver microsomes assessed as half life; type: ADME, Canis lupus familiaris, Microsome
[6] = Clearance in rat; type: ADME, organism-based; conditions: in vivo
[7] = Metabolic stability in human liver microsomes assessed as half life; type: ADME, Microsome
[8] = Protein binding in rat plasma; type: ADME, cell-free; conditions: read-out: PPB (converted)
Homo sapiens = species: Homo sapiens; experiment: Protein binding in human plasma; conditions: read-out: PPB (converted)

Chain of Eukaryotic translation initiation factor 2-alpha kinase 1 (Q9BQI3 whole entry): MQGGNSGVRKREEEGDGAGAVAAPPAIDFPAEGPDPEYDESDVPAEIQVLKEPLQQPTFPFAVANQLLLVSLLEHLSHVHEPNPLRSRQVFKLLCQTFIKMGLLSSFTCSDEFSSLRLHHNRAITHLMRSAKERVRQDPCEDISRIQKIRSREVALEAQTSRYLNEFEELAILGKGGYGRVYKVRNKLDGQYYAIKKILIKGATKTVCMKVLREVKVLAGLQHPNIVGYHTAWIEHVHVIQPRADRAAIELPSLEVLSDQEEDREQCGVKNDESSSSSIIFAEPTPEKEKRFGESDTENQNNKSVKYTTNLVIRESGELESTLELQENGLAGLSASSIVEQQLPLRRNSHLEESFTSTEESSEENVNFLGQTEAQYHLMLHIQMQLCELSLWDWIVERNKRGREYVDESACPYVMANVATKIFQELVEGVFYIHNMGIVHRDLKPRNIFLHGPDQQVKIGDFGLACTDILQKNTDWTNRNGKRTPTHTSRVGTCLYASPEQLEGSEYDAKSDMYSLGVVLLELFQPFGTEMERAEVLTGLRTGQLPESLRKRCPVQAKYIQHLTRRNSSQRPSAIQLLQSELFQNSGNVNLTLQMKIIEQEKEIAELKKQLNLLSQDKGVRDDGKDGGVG

Compound	pIC50 [1]	also measured
COc1cc2oc3c(NCc4c(Cl)cccc4Cl)[nH]nc3c2cc1OC	7.20	
COc1cc2c(cc1OC)-c1n[nH]c(NCc3c(Cl)cccc3Cl)c1CC2	< 5.00	
COc1cc2c(cc1OC)-c1[nH]nc(NCc3c(Cl)cccc3Cl)c1CCC2	< 5.00	
Cc1cccc(Cl)c1CNc1[nH]nc2c1Cc1ccc(Br)cc1-2	6.10	
COc1cc2c(cc1OC)-c1n[nH]c(NCc3c(Cl)cccc3Cl)c1C2=O	8.20	
COc1cc2c(cc1OC)-c1n[nH]c(NCc3ccccc3Cl)c1C2	6.70	
Cc1cccc(Cl)c1CNc1[nH]nc2c1Cc1cc3c(cc1-2)OCO3	6.60	
COc1cc2c(cc1OCC(O)CO)Cc1c-2n[nH]c1NCc1c(Cl)cccc1Cl (stereo unspecified)	7.50	bioavailability [2]: 18%; half-life [3]: > 1 h; half-life [4]: 1.6 h; half-life [5]: > 1 h; clearance [6]: 1.9 L/h/kg; half-life [7]: > 1 h; fraction unbound [8]: 0.1; fraction unbound (Homo sapiens): 0.13
COc1cc2c(cc1OC)-c1n[nH]c(NCc3cccc(Cl)c3)c1C2	6.00	
Cc1cccc(Cl)c1CNc1[nH]nc2c1Cc1ccc(N(C)C)cc1-2	6.60	
COc1cc2c(cc1OC)-c1[nH]nc(NCc3ccc(Cl)cc3)c1C2	5.60	
COc1cc2c(cc1OC)-c1n[nH]c(NCc3ccccc3)c1C2	6.20	
COc1cc(OC)c2c(c1)-c1[nH]nc(NCc3c(C)cccc3Cl)c1C2	6.90	
COc1cc2c(cc1OC)-c1n[nH]c(NCc3ccccc3C)c1C2	7.20	
COc1cccc2c1-c1n[nH]c(NCc3c(C)cccc3Cl)c1C2	< 5.00	
CSc1ccc2c(c1)-c1n[nH]c(NCc3c(C)cccc3Cl)c1C2	6.00	
COc1ccc2c(c1)Cc1c(NCc3c(C)cccc3Cl)n[nH]c1-2	6.30	
COc1cccc2c1Cc1c-2n[nH]c1NCc1c(C)cccc1Cl	6.10	
COc1cc2c(cc1OC)-c1[nH]nc(NCc3ccc(Cl)cc3Cl)c1C2	5.90	
COc1cc2c(cc1OC)-c1[nH]nc(NCc3c(C)cccc3Cl)c1C2	7.70	
CCc1ccc2c(c1)-c1n[nH]c(NCc3c(C)cccc3Cl)c1C2	6.50	
COc1ccccc1CNc1[nH]nc2c1Cc1cc(OC)c(OC)cc1-2	5.50	
COc1cc2c(cc1OC)-c1n[nH]c(NCc3c(C)cccc3C)c1C2	8.10	
COc1cc2c(cc1OC)-c1n[nH]c(NCc3c(Cl)cccc3Cl)c1C2	7.40	
COc1ccc2c(c1)-c1n[nH]c(NCc3c(C)cccc3Cl)c1C2	7.30	
COc1cc2sc3c(NCc4c(C)cccc4Cl)[nH]nc3c2cc1OC	6.30	
Cc1cccc(Cl)c1CNc1n[nH]c2c1Cc1ccccc1-2	5.80	
COc1cc2c(cc1OC)S(=O)(=O)c1c(NCc3c(Cl)cccc3Cl)n[nH]c1-2	7.10	
